Screening data (PubChem BioAssay)
proKLK7 act: activators of human kallikrein-7 zymogen; purified proKLK7, EDANS-DABCYL substrate fluorescence; 100% is mature enzyme control, 0% vehicle; activation, % at 7 µM; 370,000 tested, 0.9% active;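 active = activation above the mean of all tested compounds plus 3 SD, computed per campaign excluding outliers beyond control limits, cut at about 13% in these data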
Target sequence (P49862 whole entry, looked up): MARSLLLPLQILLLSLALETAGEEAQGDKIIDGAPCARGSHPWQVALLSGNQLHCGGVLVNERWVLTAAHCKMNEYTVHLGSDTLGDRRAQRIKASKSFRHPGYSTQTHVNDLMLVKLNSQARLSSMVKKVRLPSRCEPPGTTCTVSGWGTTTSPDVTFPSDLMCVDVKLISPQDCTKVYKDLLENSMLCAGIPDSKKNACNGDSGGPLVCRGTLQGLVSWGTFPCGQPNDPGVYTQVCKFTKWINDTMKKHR
ADAM17 inh: inhibitors of human ADAM17; recombinant ADAM17, EDANS/DABCYL FRET peptide cleavage; inhibition, % at 6.95 µM; 370,000 tested, 0.83% active;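 active = inhibition above the mean of compounds lying between control limits plus 3 SD, set per campaign, cut at about 8.5% in these data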
ADAM10 inh: inhibitors of human ADAM10 | inhibition, % at 7 µM | O14672 | 370,000 tested, 0.62% active | recombinant ADAM10, EDANS/DABCYL FRET peptide cleavage, 3 h;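 active = inhibition above a per-campaign cutoff equal to the mean of compounds falling between control-based bounds plus 3 SD, cut at about 20% in these data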
NR2E3 ag-1: agonists of human nuclear receptor NR2E3 | Q9Y5X4 | GST-NR2E3/biotin-RetCOR TR-FRET, 1536-well | inhibition of corepressor binding, % at 4.78 µM | 320,000 tested, 0.12% active;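 active = percent inhibition above the cutoff of mean plus 3 SD of all tested compounds, set per screening campaign, cut at about 20% in these data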
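Test system – NR2E3–RetCOR corepressor complex · Quantity – NR2E3 fusion 1.35 nM · Buffer or medium – Tris pH 7.5 · Incubation – Compound–protein incubation for 5 h at 4 °C · Technique – TR-FRET, Eu(K)-anti-GST donor, streptavidin-D2 acceptor, ex 340, em 617/671 nm · Evaluation – percent inhibition of 671/617 nm emission ratio versus biotin and DMSO controls · Plate – 1536-well format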
JMJD2C inh: human JMJD2C demethylase inhibition. Q9H3R0. GST-JMJD2C(1-420) H3K9me3 demethylation, DELFIA europium. inhibition, % at 2.35 µM. 330,000 tested, 0.069% active. AID 2099;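 active = more than half of a compound's replicate wells show inhibition beyond 50%, single wells judged on their own value; inconclusive = some, but no more than half, of replicates pass 50% inhibition; inactive = no replicate passes 50% inhibition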;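 note: signal counts dimethyl H3K9 product captured on neutravidin plate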
Target sequence (Q9H3R0 1-420 limits assumed): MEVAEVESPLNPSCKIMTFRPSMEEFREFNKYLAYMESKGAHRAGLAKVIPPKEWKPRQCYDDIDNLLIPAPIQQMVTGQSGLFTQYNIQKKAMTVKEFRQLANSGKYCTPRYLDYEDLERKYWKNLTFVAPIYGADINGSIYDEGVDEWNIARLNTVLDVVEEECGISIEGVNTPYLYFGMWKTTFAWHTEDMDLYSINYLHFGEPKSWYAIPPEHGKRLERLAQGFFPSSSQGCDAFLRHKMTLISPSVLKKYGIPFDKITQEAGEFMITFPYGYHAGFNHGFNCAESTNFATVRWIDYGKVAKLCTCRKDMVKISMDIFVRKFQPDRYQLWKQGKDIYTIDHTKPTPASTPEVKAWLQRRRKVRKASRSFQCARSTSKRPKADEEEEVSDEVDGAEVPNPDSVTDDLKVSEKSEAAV
NR2E3 ag-2: activates human NR2E3 receptor. Q9Y5X4. CHO-S Gal4-NCOR/VP16-NR2E3 two-hybrid, luciferase. inhibition of corepressor binding, % at 3.98 µM. AID 602229. 360,000 tested, 0.35% active;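 active = inhibition above the mean of all tested compounds plus 3 SD, cut at about 70% in these data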;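 note: higher means lower luciferase signal from less NR2E3 corepressor binding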
NR2E3 ag confirm: NR2E3 agonism confirmed in two-hybrid assay; CHO-S mammalian two-hybrid NR2E3-NCOR, luciferase luminescence; 2,300 tested, 51% active; inhibition, % at 3.98 µM; shares compounds with NR2E3 ag-2;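 active = average inhibition above a cutoff equal to the mean inhibition of all tested compounds plus one SD, cut at about 70% in these data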
GAL4-VP16 luc: GAL4-VP16 reporter inhibition in NR2E3 agonist counterscreen | 2,300 tested, 29% active | inhibition, % at 3.98 µM | CHO-S GAL4-VP16 luciferase reporter, luminescence | shares compounds with NR2E3 ag-2;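 active = mean inhibition above a cutoff equal to the average over all tested compounds plus one standard deviation, cut at about 70% in these data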;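 note: luciferase from a UAS reporter driven by GAL4-VP16 transactivation; higher means less reporter light so more repression of VP16 activity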
Hits are given with their value; n = inactive; u = inconclusive; x = no result shown. An excerpt weighted towards active compounds, which were near 2.5% of everything screened.

SMILES	proKLK7 act	ADAM17 inh	ADAM10 inh	NR2E3 ag-1	JMJD2C inh	NR2E3 ag-2	NR2E3 ag confirm	GAL4-VP16 luc
CC(Sc1nc2ncc(Cl)cc2[nH]1)C(=O)Nc1ccccc1[N+](=O)[O-] (stereo unspecified)	n	n	n	x	x	n	x	x
CCOC(=O)N1CCc2cc(OC)c(OC)c3c2c1cc1cc(OC)c(OC)cc13	n	n	n	x	x	n	x	x
CC(C)OC(=O)C(=O)NNc1ccccc1	n	n	n	n	n	n	n	n
O=S(=O)(c1cccc(Br)c1)N1CCN(c2ccnc3cc(Cl)ccc23)CC1	n	n	n	n	n	n	n	n
CC(C)N(C(=O)[C@H]1C[C@H](CC(=O)NCCC2=CCCCC2)C(=O)N2CCc3c([nH]c4cc(-c5ccco5)ccc34)[C@]12C)C(C)C	n	n	n	x	x	n	x	x
NC1=C(Br)C(=O)c2ncccc2C1=O	n	n	n	x	x	99	92	n
CCOC(=O)C1(CC2CC2)CCN(Cc2ccc3cccc(F)c3n2)CC1	n	n	n	n	n	n	x	x
CCOc1ccc(N(CC(=O)NC2CCCCC2)S(=O)(=O)c2ccccc2)cc1	n	n	n	n	n	n	x	x
O=C(Oc1ccc(-c2nnco2)cc1)C1CCN(C(=O)c2ccc(F)cc2)CC1	n	n	n	n	n	n	x	x
COc1ccc(Cl)cc1NC(=S)NNC(=O)C1(C)CC1(Cl)Cl (stereo unspecified)	n	n	n	n	n	n	n	n
CCNC(=O)C[C@@H]1C=C[C@@H](NS(=O)(=O)c2ccc(F)cc2)[C@@H](CO)O1	n	n	n	x	x	x	x	x
NC(=S)NN=Cc1nccc2ccccc12	n	n	n	x	x	75	n	n
CC(=O)N(/N=C1\Sc2ccccc2C1=O)c1ccc(C)cc1C	n	n	n	n	n	n	n	n
COc1ccc(-c2csc(NC(=O)c3ccccc3NS(=O)(=O)c3ccc(C)cc3)n2)cc1	n	n	n	n	u	95	98	85
CC(C)NC(=S)N/N=C1\CCCCC1C1CCCCC1 (stereo unspecified)	n	n	n	n	n	n	n	n
Clc1ccccc1-c1cnc2sc(NCc3ccc4c(c3)OCO4)nn12	n	n	n	x	x	n	n	n
CN(CC(=O)Nc1ccccc1Cl)C(=O)c1cccc(S(=O)(=O)N2CCN(c3ccccc3)CC2)c1	n	n	n	x	x	n	82	n
O=NN(CCc1ccncc1)c1ccc(OCc2ccccc2)cc1	n	n	n	n	n	86	95	85
COc1ccc(CNCCc2ccc(Cl)cc2)cc1OCc1ccccc1	x	x	x	n	n	n	82	71
CN(Cc1ccc(OC(F)F)cc1)C(=O)c1cccc(S(=O)(=O)N2CCN(c3ccccc3)CC2)c1	n	n	n	x	x	83	85	n
CN(c1nc2ccccc2[nH]c1=O)C1CCCCC1	n	n	n	n	n	n	90	73
COc1ccc(F)cc1C(=O)C1CCCN(Cc2c(C)n(C)n(-c3ccccc3)c2=O)C1 (stereo unspecified)	n	n	n	n	n	n	x	x
CCn1c(Cl)c(C=O)s/c1=N\S(=O)(=O)c1ccccc1	n	n	n	n	n	n	n	n
O=c1oc2ccccc2c(Nc2cccc3ccccc23)c1[N+](=O)[O-]	n	n	n	n	n	n	n	n
COC(=O)c1c(C)nc2c(c(SC)nn2-c2ccccc2)c1N	n	n	n	n	n	n	x	x
SMILES	proKLK7 act	ADAM17 inh	ADAM10 inh	NR2E3 ag-1	JMJD2C inh	NR2E3 ag-2	NR2E3 ag confirm	GAL4-VP16 luc
O=S(=O)(c1ccccc1)N1CCc2ccccc2C1	n	n	n	n	n	n	x	x
C=C(C)Cn1c(=O)c2c(nc3n2CC(C)CN3Cc2ccccc2)n(C)c1=O (stereo unspecified)	n	n	n	n	n	n	n	n
CC1(C)CC(=O)C2=C(C1)c1c(ccc3ccccc13)NC2c1cc([N+](=O)[O-])cc([N+](=O)[O-])c1O (stereo unspecified)	n	n	n	n	n	n	98	n
CC[C@H]1CN2CCc3cc(OC)c(OC)cc3C2C[C@@H]1C[C@H]1NCCc2cc(OC)c(OC)cc21 (stereo partly specified)	n	n	n	n	x	104	98	98
Cn1cccc1/C=N\NC(=O)Cc1ccc(Br)c2ccccc12	n	n	n	n	n	n	n	n
Cc1cccc(NS(=O)(=O)c2ccc(-c3cnc(C4CC4)o3)cc2)c1C	n	n	n	n	n	83	77	n
N#C/C(=N/Nc1ccc(OC(F)(F)F)cc1)C(N)=S	n	n	n	n	n	93	93	n
Cc1ccc2nc(C(F)(F)F)c(C#N)c(N)c2c1	n	n	n	n	n	75.1	n	n
Cc1ccccc1C(=O)N1CCN(c2ccc(NC(=O)c3ccc4c(c3)OCO4)cc2)CC1	n	n	n	n	n	75.3	91.1	n
CC12CCC(=O)C=C1CCC1C2CCC2(C)C(c3csc(N)n3)CCC12 (stereo unspecified)	n	n	24	x	x	75	94	76
CCCNC(=O)N1C[C@H](O)COC[C@@H]2O[C@@H](CC(=O)NCCCN3CCOCC3)CC[C@H]21	n	n	n	x	x	x	x	x
O=C(COC(=O)c1ccccc1O)Nc1cccc(S(=O)(=O)NC2=NCCCCC2)c1	n	n	n	n	n	n	x	x
O=C(Cc1ccc(S(=O)(=O)N2CCOCC2)s1)N1CCN(c2cccc(C(F)(F)F)c2)CC1	x	x	x	n	n	72	81	n
c1ccc2c(c1)[nH]c1ccccc12	n	n	n	n	u	n	x	x
COc1ccc(/C=C2\SC(=O)N(CCCC(=O)Nc3ccc(C(=O)O)cc3)C2=O)cc1	n	n	n	x	x	88	85	92
O=C1CC(c2ccc3ccccc3c2)N=C2N(Cc3ccc4c(c3)OCO4)C/C(=C/c3ccccc3)N12 (stereo unspecified)	x	n	n	x	x	x	x	x
Cc1c(OC(C)C(=O)O)ccc2c3c(c(=O)oc12)CCCC3 (stereo unspecified)	n	n	n	n	n	n	x	x
COc1cnc(-c2ccccn2)nc1Sc1ccccc1	n	n	n	n	n	94	n	n
CC1(C)CC(Cc2ccc(C(=O)c3ccccc3)cc2)N(C(=O)OC(C)(C)C)N1 (stereo unspecified)	n	n	n	x	x	n	x	x
CCOCCCNC(=S)NCCCNc1nc2cc3c(cc2cc1C#N)OCO3	n	n	n	n	n	n	x	x
Cc1ccccc1Oc1cc(-n2ncc(Cl)c(Cl)c2=O)ncn1	n	n	n	n	n	n	n	n
CCCCCCOC(=O)Nc1ccc(S(=O)(=O)Nc2cccc([N+](=O)[O-])c2)cc1	n	n	n	n	n	n	x	x
